In brackets after ≈: the same amount, converted by molar mass. Values belong to the compound of their own block, whether it stands above or below them.
What was measured:
B1 bradykinin receptor = target: T1, B1 bradykinin receptor (Homo sapiens, UniProt P46663); assay: Antagonist activity at bradykinin B1 receptor in human IMR90 cells assessed as inhibition of des-Arg-bradykinin-mediated calcium mobilization; type: functional, cell-based, IMR-90; conditions: in the assay text read “des-Arg-kallidin-mediated” for “des-Arg-bradykinin-mediated”
T1 sequence (P46663 whole entry): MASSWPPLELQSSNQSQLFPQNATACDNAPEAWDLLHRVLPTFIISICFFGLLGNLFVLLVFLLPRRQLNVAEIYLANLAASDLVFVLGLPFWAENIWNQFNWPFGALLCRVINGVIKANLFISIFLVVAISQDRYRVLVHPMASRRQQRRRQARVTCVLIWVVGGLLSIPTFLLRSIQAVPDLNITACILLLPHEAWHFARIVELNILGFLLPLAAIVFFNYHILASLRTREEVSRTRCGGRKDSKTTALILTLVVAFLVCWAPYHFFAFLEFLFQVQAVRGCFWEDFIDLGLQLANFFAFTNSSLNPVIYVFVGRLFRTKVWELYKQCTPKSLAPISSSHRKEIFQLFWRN
Method in brief: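 Human lung fibroblast IMR-90 cells pretreated with IL-1 beta; B1 receptor functional activity read as inhibition of DAKD-mediated calcium mobilization (CAM assay). Values are the numerical average of at least two experiments.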

[1] = Oral bioavailability in Wistar rat at 1 mg/kg; type: ADME, organism-based; conditions: in vivo
Method in brief: (§1)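 Male Wistar rats dosed at 1 mg/kg iv (group 1) and 1 mg/kg po (group 2). Plasma aliquots precipitated with methanol containing a structural analogue as internal standard, then analyzed by HPLC-MS/MS for time/concentration values. PK parameters (terminal t1/2, CL, F) derived from these profiles.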

[2] = Metabolic stability in human liver microsomes after 1 hr; type: ADME, Microsome; conditions: read-out: Stability
Method in brief: (§2)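 Incubation with human or rat liver microsomes for 1 h; percent parent remaining reported.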

[3] = Metabolic stability in rat liver microsomes after 1 hr; type: ADME, Microsome; conditions: read-out: Stability; method in brief: as §2
[4] = Aqueous Solubility in PBS buffer; type: physicochemical
Hepatocyte = assay: Cytotoxicity against human hepatocytes; type: cell-based
Method in brief: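 Cell viability in plateable cryopreserved human hepatocytes exposed to a range of concentrations up to 100 µM for 24 h at 37 °C; resazurin substrate, resorufin product detected by fluorimetry.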

[5] = Compound remaining in PBS buffer after 5 days; type: physicochemical; conditions: read-out: Stability
Method in brief: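 Chemical stability: compound incubated in PBS buffer at 50 °C for 5 days; percent remaining determined.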

[6] = Apparent permeability from apical to basolateral side of human Caco-2 cell; type: ADME, cell-based
Method in brief: (§3)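 Bidirectional permeability through Caco-2 cell monolayers; Papp measured apical-to-basolateral and basolateral-to-apical, with efflux ratio taken as B–A over A–B.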

[7] = Apparent permeability from basolateral to apical side of human Caco-2 cell; type: ADME, cell-based; method in brief: as §3
Caco-2 = assay: Ratio of permeability from basolateral to apical side to apical to basolateral side in human Caco-2 cells; type: ADME, cell-based; method in brief: as §3
[8] = Half life in Wistar rat at 1 mg/kg, iv […]; type: ADME, organism-based; conditions: in vivo; method in brief: as §1
[9] = Clearance in Wistar rat at 1 mg/kg, iv […]; type: ADME, organism-based; conditions: in vivo; method in brief: as §1
Homo sapiens = species on record: Homo sapiens; assay: Protein binding in human plasma; conditions: read-out: PPB (converted)

IC50 (B1 bradykinin receptor): 3.6 nM
SMILES: Cc1nc(-c2c(F)cc(Cl)cc2-c2cnc([C@@H](C)NC(=O)N(C)O)c(C)c2)no1

IC50 (B1 bradykinin receptor): > 100 nM
SMILES: Cc1nc(-c2c(F)cc(Cl)cc2-c2ccc(CNC(=O)N(C)O)cc2)no1

IC50 (B1 bradykinin receptor): 1 nM
SMILES: CC(C)N(O)C(=O)NCc1ncc(-c2cc(Cl)cc(F)c2-c2nnn(C)n2)cc1F

IC50 (B1 bradykinin receptor): 0.19 nM
bioavailability [1]: 78%
remaining at 1 h [2]: 61%
remaining at 1 h [3]: 84%
solubility [4]: 39 µM (≈ 20 µg/mL)
remaining at 120 h [5]: > 99%
Papp A→B [6]: 24 ×10⁻⁶ cm/s
Papp B→A [7]: 43 ×10⁻⁶ cm/s
Ratio (Caco-2): < 3
half-life [8]: 47 min
clearance [9]: 13 mL/min/kg
fraction unbound (Homo sapiens): 0.013
SMILES: Cn1nnc(-c2c(F)cc(Cl)cc2-c2cnc(CNC(=O)N(O)C3CCC(F)(F)CC3)c(F)c2)n1
Activity (Hepatocyte): Non-toxic

IC50 (B1 bradykinin receptor): 59 nM
SMILES: Cn1nnc(-c2c(F)cc(Cl)cc2-c2cnc(CNC(=O)NO)c(F)c2)n1

IC50 (B1 bradykinin receptor): 0.8 nM
SMILES: Cn1nnc(-c2c(F)cc(Cl)cc2-c2cnc(CNC(=O)N(O)C3CCCC3)c(F)c2)n1

IC50 (B1 bradykinin receptor): 32 nM
SMILES: Cc1nc(-c2c(F)cc(Cl)cc2-c2ccc(CNC(=O)N(C)O)c(F)c2)no1

IC50 (B1 bradykinin receptor): 2.3 nM
SMILES: Cc1nc(-c2c(Cl)cc(Cl)cc2-c2cnc([C@@H](C)NC(=O)N(C)O)c(F)c2)no1

IC50 (B1 bradykinin receptor): 17 nM
SMILES: CN(O)C(=O)NCc1ncc(-c2cc(Cl)cc(F)c2-c2nnn(C)n2)cc1F

IC50 (B1 bradykinin receptor): 31 nM
SMILES: Cc1nc(-c2c(F)cccc2-c2cnc([C@@H](C)NC(=O)N(C)O)c(F)c2)no1

IC50 (B1 bradykinin receptor): 1.2 nM
bioavailability [1]: 8%
half-life [8]: 12 min
clearance [9]: 58 mL/min/kg
SMILES: Cc1nc(-c2c(F)cc(Cl)cc2-c2cnc([C@@H](C)NC(=O)N(C)O)c(F)c2)no1

IC50 (B1 bradykinin receptor): 3.9 nM
SMILES: Cn1nnc(-c2c(F)cc(Cl)cc2-c2cnc(CNC(=O)N(O)C3CCCCC3)c(F)c2)n1

IC50 (B1 bradykinin receptor): 1.4 nM
SMILES: Cn1nnc(-c2c(F)cc(Cl)cc2-c2cnc(CNC(=O)N(O)C(C)(C)C)c(F)c2)n1

IC50 (B1 bradykinin receptor): 17 nM
SMILES: Cc1nc(-c2c(F)cc(Cl)cc2-c2cnc(CNC(=O)N(C)O)c(F)c2)no1

IC50 (B1 bradykinin receptor): 0.5 nM
bioavailability [1]: 86%
half-life [8]: 80 min
clearance [9]: 8 mL/min/kg
SMILES: Cn1nnc(-c2c(F)cc(Cl)cc2-c2cnc(CNC(=O)N(O)C(CF)CF)c(F)c2)n1

IC50 (B1 bradykinin receptor): 4.6 nM
SMILES: CCN(O)C(=O)NCc1ncc(-c2cc(Cl)cc(F)c2-c2nnn(C)n2)cc1F

Reference: ChEMBL document CHEMBL1159049, “Novel small molecule bradykinin B1 receptor antagonists. Part 3: hydroxyurea derivatives” (Bioorg Med Chem Lett, 2010)
